Results on 97 compounds are retold here after ChEMBL document CHEMBL4513216, “Probing the Open Global Health Chemical Diversity Library for Multistage-Active Starting Points for Next-Generation Antimalarials” (ACS Infect Dis, 2020).

The series is described as follows: Toxicity liver stage against HepG2, at 10uM. The settings on record: human, HepG2-A16-CD81EGFP cells; read-out: INHIBITION
The series is classed as cell-based. Also on record: test concentration 10 uM, cell line HepG2-A16-CD81EGFP. A digest of the protocol:
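Uninfected HepG2-A16-CD81EGFP cells, 3 × 10^3 per well, 1536-well, plated on prespotted compound at 10 μM final, parasite-free screening media added to match infected plates; puromycin 10 μM positive, DMSO 0.5% negative; run in parallel with 48 h PbLuc assay at 37 °C, 5% CO2; viability by CellTiter-Glo luminescence, normalized to controls.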
Regarding `CC(=O)N1CCn2c(-c3ccccc3)cnc2C12CCNCC2`, the cytotoxicity at 10 µM stood at 7.43%.

Take `O=C(NC1CCCCC1)N1CCC(n2cc(-c3ccccn3)nn2)CC1`: the cytotoxicity at 10 µM came out at 4.49%.

`Cc1n[nH]c(C2CN(C(=O)c3cnc[nH]3)CCO2)n1` (configuration not stated): the cytotoxicity at 10 µM is -0.265%.

Turning to `O=C1NCCN2CCN(C(=O)Nc3ccc(-c4ccccc4)cc3)CC12` (configuration not stated), the cytotoxicity at 10 µM is -119%.

In the case of `O=C(NC1CC1)C1(Cc2cc(-c3ccc(F)cc3F)no2)CCOCC1`, the cytotoxicity at 10 µM came to 11%.

As for `CC(C)N1CCCC(C(=O)N2CCc3c(nc(CC4CC4)[nH]c3=O)C2)C1` (configuration not stated), the cytotoxicity at 10 µM was -7.41%.

Take `CCC(C)Oc1ccc(CNCCNC(C)=O)cc1Cl` (configuration not stated): the cytotoxicity at 10 µM was 1.12%.

For the compound `CNC(=O)C1CCC(NC(=O)N(C)Cc2c(C)noc2C)CC1` (configuration not stated), the cytotoxicity at 10 µM is -13.7%.

Turning to `O=C(c1ccco1)N1C[C@H]2CCCN(Cc3ccoc3)[C@H]2C1`, the cytotoxicity at 10 µM worked out at 0.276%.

As to `COc1ccc(C(=O)N2CCCS2(=O)=O)cc1OC`, the cytotoxicity at 10 µM was -17.6%.

Turning to `COc1cccc(-c2c[nH]c(C3CCCN3)n2)c1` (configuration not stated), the cytotoxicity at 10 µM is -4.91%.

With `CC1(c2ccccc2)CCC(=O)N(CCCN2CCOCC2)C1` (configuration not stated), the cytotoxicity at 10 µM is -18.1%.

Regarding `Cc1nn(C)c(N2CCOCC2)c1CNCC1CCCN1C` (configuration not stated), the cytotoxicity at 10 µM was -1.96%.

Take `COCCn1ccnc1C1CCCN(C(=O)c2cccnc2SC)C1` (configuration not stated): the cytotoxicity at 10 µM is -14.2%.

For the compound `CN(CC1(CO)CCCC1)c1nc2c(c(=O)[nH]1)Cc1ccccc1OC2`, the cytotoxicity at 10 µM was determined as 11.7%.

On to `COCC(=O)N1CCO[C@H]2[C@H](OC)CC[C@@H]21`, for which the cytotoxicity at 10 µM amounted to 6.61%.

As for `Cc1noc(C)c1CN1Cc2nccn2CC(CN2CCOCC2)C1` (configuration not stated), the cytotoxicity at 10 µM is -82%.

As for `CN1N=C(C(=O)NCCc2ccc(OC3CCCC3)cc2)CCC1=O`, the cytotoxicity at 10 µM is -1.52%.

In the case of `CC[C@H]1N(Cc2ccco2)CCC[C@]12CCC(=O)N2C`, the cytotoxicity at 10 µM was determined as 4.23%.

For the compound `COc1ccc(C)c2c1N(C(=O)c1cnc3onc(C)c3c1)CCC2`, the cytotoxicity at 10 µM was -1.67%.

As for `COc1ccccc1CN1CCCC(Cc2nccnc2N)C1` (configuration not stated), the cytotoxicity at 10 µM was -3.81%.

Turning to `Cc1cc2c(=O)n3c(nc2s1)CCN(Cc1cnn(C)c1C)CC3`, the cytotoxicity at 10 µM is 3.06%.

In the case of `Cc1nc(-c2ccccc2)n(CC(=O)NC(C2CC2)C2CC2)n1`, the cytotoxicity at 10 µM stood at 11%.

With `O=C(C1CCCN(CCc2ccc3c(c2)CCO3)C1)N1CCCC1` (configuration not stated), the cytotoxicity at 10 µM is -19.8%.

For the compound `NC1(c2nc(-c3ccccc3)cc(=O)[nH]2)CCCCC1`, the cytotoxicity at 10 µM was determined as 7.25%.

Take `Cc1nc(CNCc2c(C(C)C)nn(C)c2N2CCOCC2)cs1`: the cytotoxicity at 10 µM was -2.51%.

Turning to `O=C1CC(c2ccncc2)C2(CCN(C(=O)c3cccs3)CC2)N1` (configuration not stated), the cytotoxicity at 10 µM was -71.1%.

As for `CNC(=O)c1nc2c(s1)CCN(C(=O)c1cccc(OC)c1)CC2`, the cytotoxicity at 10 µM was 9.84%.

Turning to `Cn1cnnc1C1CCN(C(=O)c2cc3c(s2)CCCC3)CC1`, the cytotoxicity at 10 µM is -19%.

Take `CC[C@H]1N(Cc2ccc(OC)cc2)CCC[C@]12CCC(=O)N2C`: the cytotoxicity at 10 µM was -5.6%.

With `Cc1ccc(CNCC2CCc3nnc(C(C)C)n3C2)s1` (configuration not stated), the cytotoxicity at 10 µM was -4.43%.

Take `CNC(=O)[C@H]1C[C@H]2CN(Cc3ccccc3)C[C@@H]1O2`: the cytotoxicity at 10 µM is 8.84%.

In the case of `NC(=O)C1(c2cnccn2)CCCN1Cc1ccc(Cl)cc1` (configuration not stated), the cytotoxicity at 10 µM was -0.085%.

With `COc1ccc(C[C@H]2CN(C(=O)CN(C)C)CC[C@H]2OC)cc1`, the cytotoxicity at 10 µM turned out to be 3.96%.

Turning to `CN(C)c1cncc(C2CCN(C(=O)CO)CC2)n1`, the cytotoxicity at 10 µM is -1.37%.

Turning to `Cc1ncncc1-c1ccnc(NC(C)C)n1`, the cytotoxicity at 10 µM was -0.279%.

Turning to `Cc1nn(C)cc1C(=O)N1CCCC(n2cncn2)C1` (configuration not stated), the cytotoxicity at 10 µM is -3.27%.

As for `CN(Cc1ccco1)[C@@H]1CN(Cc2nccs2)C[C@@H]2CCCO[C@@H]21`, the cytotoxicity at 10 µM amounted to 6.07%.

For the compound `Cn1cc(CN2C[C@@H]3[C@@H](C2)OCC(=O)N3Cc2ccncc2)cn1`, the cytotoxicity at 10 µM is -7.9%.

Take `O=C(c1c[nH]cn1)N1CCCn2c(nnc2Cn2cccc2)C1`: the cytotoxicity at 10 µM worked out at 0.399%.

On to `CN(C)C(=O)CN1CCCCC1c1nc(N)ncc1-c1ccccc1` (configuration not stated), for which the cytotoxicity at 10 µM came to 4.19%.

Consider `Cc1nc(NCc2nnc(C)n2C)c2c(CC(C)C)csc2n1`, for which the cytotoxicity at 10 µM turned out to be 9.56%.

For `O=C(Nc1ccccc1F)N(CCO)CCOCC(F)(F)F`, the cytotoxicity at 10 µM stood at 1.1%.

On to `O=C(CN1CCC[C@@H]1C(=O)O)NCCOc1cccc(C(F)(F)F)c1`, for which the cytotoxicity at 10 µM was -1.7%.

For the compound `COc1cnc(CSc2nnc(C)s2)cc1OCC(N)=O`, the cytotoxicity at 10 µM turned out to be 8.52%.

`COCCNC(=O)c1ccc(C)c(-n2cccc2)c1`: the cytotoxicity at 10 µM is -3.06%.

Turning to `Cc1nncn1CCNC(=O)C(C)(C)c1cccc(C(F)(F)F)c1`, the cytotoxicity at 10 µM was determined as 8.63%.

With `CN(CC1CCCCC1)C(=O)c1ccc(-n2ncc(C#N)c2N)cc1`, the cytotoxicity at 10 µM was 0.347%.

For the compound `Cc1c(-c2cnn(C)c2)nc(N)c(C#N)c1-c1ccc(CO)o1`, the cytotoxicity at 10 µM is -117%.

Take `Cc1ccc(CN2CCCC3(CCCC(=O)N3)C2)s1` (configuration not stated): the cytotoxicity at 10 µM was -0.361%.

Turning to `Cn1ncc2c1NC(=O)CC2c1ccc(Cl)cc1Cl` (configuration not stated), the cytotoxicity at 10 µM worked out at 59.9%.

In the case of `COC(=O)CCCNC(=O)Nc1ccccc1OC`, the cytotoxicity at 10 µM turned out to be 6.45%.

On to `COCCN(C)C[C@@H]1CN(C(=O)c2ccc(C)cc2)C[C@@H]1CO`, for which the cytotoxicity at 10 µM was -9.21%.

As to `COc1ccccc1NC(=O)c1ccc(C)n1C`, the cytotoxicity at 10 µM is 1.42%.

For the compound `CC(C)Oc1ncccc1CNC(=O)c1ccc(=O)[nH]n1`, the cytotoxicity at 10 µM was -23.8%.

`OCc1ccc(-c2c(-c3ccccc3)ncn2CCN2CCOCC2)o1`: the cytotoxicity at 10 µM is -18.9%.

On to `COc1cc2c(cc1C(=O)N1CCCCC1c1ccccn1)CCC2` (configuration not stated), for which the cytotoxicity at 10 µM was -2.8%.

As for `CCc1nn(C)c2[nH]nc(NC(=O)c3cccnc3NC(C)C)c12`, the cytotoxicity at 10 µM came out at 3.07%.

Consider `CCNc1c(NC(=O)NCCOC)c(=O)oc2ccccc12`, for which the cytotoxicity at 10 µM is -2.89%.

As to `Cc1ccc(F)c(S(=O)(=O)NCc2[nH]ncc2Br)c1`, the cytotoxicity at 10 µM came to 0.67%.

On to `Cc1c(NCc2ccccc2C#N)cccc1S(=O)(=O)NC1CC1`, for which the cytotoxicity at 10 µM was found to be 30.4%.

Turning to `O[C@H]1CN(c2nc(-c3ccccc3)no2)C[C@@H]1N1CCOCC1`, the cytotoxicity at 10 µM is -20.8%.

Take `O=S(=O)(NCc1ccnc(-n2ccnc2)c1)c1cncc(F)c1`: the cytotoxicity at 10 µM was found to be 1.28%.

With `COCCn1ccc(NC(=O)Nc2cccc(C#N)c2)n1`, the cytotoxicity at 10 µM was 4%.

For `Cn1c(=O)oc2ccc(NC(=O)N3CCOCC3)cc21`, the cytotoxicity at 10 µM is -5.09%.

In the case of `CC(C)=CCN1CCNC(=O)C1CC(=O)N1CCc2sccc2C1` (configuration not stated), the cytotoxicity at 10 µM amounted to 0.429%.

As to `COc1cc(C)nc(N2CCN(C(=O)CCc3ccco3)CC2)n1`, the cytotoxicity at 10 µM was found to be 7.92%.

Turning to `Cc1ncc(CN(C)C2CCCN(Cc3noc(C4CC4)n3)C2)s1` (configuration not stated), the cytotoxicity at 10 µM was -13.5%.

On to `CCN1CCc2[nH]cnc2C12CCN(c1ccc(Cl)cn1)CC2`, for which the cytotoxicity at 10 µM was determined as 6%.

`CCOc1ccc(C(=O)N2Cc3cnc(CC(C)C)nc3C2)o1`: the cytotoxicity at 10 µM was found to be 7.18%.

On to `COc1ccccc1OCCN(C)Cc1c(C2CC2)[nH]c2ncccc12`, for which the cytotoxicity at 10 µM was 5.62%.

Take `CCC(NC(=O)Cn1ccc(=O)n(C)c1=O)c1ccc(OC)cc1` (configuration not stated): the cytotoxicity at 10 µM is 2.19%.

Take `Cc1cc(CN(C)c2nc(-c3ccco3)nc3c2CCN(C)CC3)on1`: the cytotoxicity at 10 µM was 9.34%.

Regarding `Cc1[nH]ncc1CCCNC(=O)Nc1ccc2c(c1)OC1(CCCC1)O2`, the cytotoxicity at 10 µM was 18.6%.

As to `Cc1cccc(N2CCOCC3(C2)CN(c2cccnc2)C(=O)CO3)n1` (configuration not stated), the cytotoxicity at 10 µM was -4.96%.

For the compound `Cc1ncncc1C(=O)N1CCCN(Cc2cnn(C(C)C)c2)CC1`, the cytotoxicity at 10 µM is 0.814%.

For `CC(C)N(C)C(=O)C1=NOC2(CCN(C(=O)c3ccncc3)C2)C1` (configuration not stated), the cytotoxicity at 10 µM was -0.237%.

With `CC(C)(C)c1n[nH]cc1CNCC1CCN(CC(F)(F)F)C1` (configuration not stated), the cytotoxicity at 10 µM was determined as 3.5%.

Consider `O=C(CC1CCCC1)N1CCC(c2cc3ncccc3c(O)n2)CC1`, for which the cytotoxicity at 10 µM was -24.7%.

Regarding `CCOCC(=O)N1CCC(C(O)c2ccc(F)cc2)CC1` (configuration not stated), the cytotoxicity at 10 µM was -3.83%.

In the case of `COc1c(C)cnc(CN2CCCC(c3noc(C4CC4)n3)C2)c1C` (configuration not stated), the cytotoxicity at 10 µM is -1.62%.

Consider `CC(=O)Cn1ncc(N2CCOCC2)cc1=O`, for which the cytotoxicity at 10 µM worked out at 7.26%.

Consider `CNC(=O)NC(=O)CCN1CCN(c2nccs2)CC1`, for which the cytotoxicity at 10 µM was -11.1%.

Regarding `CC(C(=O)Nc1nccs1)N(C)Cc1cccc(C#N)c1` (configuration not stated), the cytotoxicity at 10 µM amounted to 1.88%.

In the case of `c1csc(N2CCN(c3ncnc4sccc34)CC2)n1`, the cytotoxicity at 10 µM came out at 34.6%.

For the compound `Cc1cc(CNC(=O)C2CC(=O)N(CCN(C)C)C2)cc(C)n1` (configuration not stated), the cytotoxicity at 10 µM amounted to 3.05%.

Regarding `COCC1Cn2nnc(-c3cnn(C)c3)c2CN1Cc1ccc(C)o1` (configuration not stated), the cytotoxicity at 10 µM stood at 4.82%.

As for `O=C(Cc1csc(-c2ccccc2Cl)n1)NCc1cccc(C(=O)O)c1`, the cytotoxicity at 10 µM was -3.67%.

For the compound `COc1ccc(CN(Cc2cccnc2)CC2CCCO2)c(OC)c1` (configuration not stated), the cytotoxicity at 10 µM was determined as 1.13%.

Consider `CC(C)c1nccn1C1CCCN(C(=O)CCCc2ccccn2)C1` (configuration not stated), for which the cytotoxicity at 10 µM is -9.02%.

On to `Cc1occc1C(=O)N1CCCC2(CCN(c3ccccc3)C2=O)C1` (configuration not stated), for which the cytotoxicity at 10 µM was -5.5%.

Consider `CC(C)NC(=O)N1CCCC2(CC(C(=O)Nc3ccccc3)=NO2)C1` (configuration not stated), for which the cytotoxicity at 10 µM was -3.36%.

As for `FC(F)c1nnc2ccc(N3CCC4(CCCCC4)C3)nn12`, the cytotoxicity at 10 µM is 1.47%.

Take `Cc1cc(C)n(CC(C)NC(=O)C2(c3ccc(F)cc3)CC2)n1` (configuration not stated): the cytotoxicity at 10 µM was 11.5%.

Consider `CCc1noc(CN(C)C(=O)c2ccnc(OC3CCC3)c2)n1`, for which the cytotoxicity at 10 µM was 4.86%.

Take `Cn1nc(Cn2ccnc2)c2c1CN(c1ncccn1)C2`: the cytotoxicity at 10 µM worked out at 5.3%.

`CC1CCCN(Cc2csc(-c3ncccn3)n2)CC1` (configuration not stated): the cytotoxicity at 10 µM was 2.73%.
